From ChEMBL document CHEMBL4400518, “Synthesis, antimicrobial and cytotoxic activities, and molecular docking studies of N-arylsulfonylindoles containing an aminoguanidine, a semicarbazide, and a thiosemicarbazide moiety” (Eur J Med Chem, 2019)
Values after ≈ are worked out from the molar mass of the structure shown.

Columns and labels:
Format in all cases: functional
Enterococcus faecalis = test: Antibacterial activity against Enterococcus faecalis CMCC 29212 measured after 24 hrs by ELISA; conditions: CMCC 29212, 24 h
How it was run: (§1)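 Broth microdilution MIC. Mid-log bacteria in MHB or TSB diluted 1000-fold, inoculated at 10^5 CFU/mL. Compounds added from DMSO stocks; final DMSO at most 0.05%. Incubation 24 h at 37 °C. Growth read as absorbance at 630 nm. MIC taken as the lowest concentration giving complete growth inhibition. Three independent experiments.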

Staphylococcus aureus [1] = test: Antibacterial activity against Staphylococcus aureus CMCC(B) 26003 measured after 24 hrs by ELISA; conditions: CMCC(B) 26003, 24 h; how it was run: as §1
Pseudomonas aeruginosa [2] = test: Antibacterial activity against Pseudomonas aeruginosa CMCC 10104 measured after 24 hrs by ELISA; conditions: CMCC 10104, 24 h; how it was run: as §1
Pseudomonas aeruginosa [3] = test: Antibacterial activity against Pseudomonas aeruginosa CMCC 27853 measured after 24 hrs by ELISA; conditions: CMCC 27853, 24 h; how it was run: as §1
Streptococcus pneumoniae = test: Antibacterial activity against Streptococcus pneumoniae CMCC 31968 measured after 24 hrs by ELISA; conditions: CMCC 31968, 24 h
Escherichia coli [4] = test: Antibacterial activity against Escherichia coli CMCC 44568 measured after 24 hrs by ELISA; conditions: CMCC 44568, 24 h; how it was run: as §1
Bacillus subtilis = test: Antibacterial activity against Bacillus subtilis CMCC 63501 measured after 24 hrs by ELISA; conditions: CMCC 63501, 24 h; how it was run: as §1
Staphylococcus aureus [5] = test: Antibacterial activity against Staphylococcus aureus CMCC 25923 measured after 24 hrs by ELISA; conditions: CMCC 25923, 24 h; how it was run: as §1
Escherichia coli [6] = test: Antibacterial activity against Escherichia coli CMCC 25922 measured after 24 hrs by ELISA; conditions: CMCC 25922, 24 h; how it was run: as §1
Streptococcus pyogenes = test: Antibacterial activity against Streptococcus pyogenes CMCC 32067 measured after 24 hrs by ELISA; conditions: CMCC 32067, 24 h; how it was run: as §1
Staphylococcus aureus [7] = test: Antibacterial activity against methicillin-resistant Staphylococcus aureus ATCC 43300 measured after 24 hrs by ELISA; conditions: ATCC 43300, 24 h
How it was run: (§2)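 Broth serial dilution MIC. Mid-log bacteria in Mueller-Hinton or Tryptone Soya broth, diluted 1000-fold and inoculated at 10^5 CFU/mL. Compounds from DMSO stock, final DMSO ≤0.05%. Incubated 24 h at 37 °C; growth read as absorbance at 630 nm. MIC is the lowest concentration giving complete growth inhibition. Three independent experiments.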

Pseudomonas aeruginosa [8] = test: Antibacterial activity against multidrug-resistant Pseudomonas aeruginosa ATCC BAA-2111 measured after 24 hrs by ELISA; conditions: ATCC BAA-2111, 24 h; how it was run: as §2
Escherichia coli [9] = test: Antibacterial activity against multidrug-resistant Escherichia coli ATCC BAA-196 measured after 24 hrs by ELISA; conditions: ATCC BAA-196, 24 h; how it was run: as §2
Staphylococcus aureus [10] = test: Antibacterial activity against methicillin-resistant Staphylococcus aureus ATCC 33591 measured after 24 hrs by ELISA; conditions: ATCC 33591, 24 h; how it was run: as §2

SMILES	MIC (Enterococcus faecalis)	MIC (Staphylococcus aureus [1])	MIC (Pseudomonas aeruginosa [2])	MIC (Pseudomonas aeruginosa [3])	MIC (Streptococcus pneumoniae)	MIC (Escherichia coli [4])	MIC (Bacillus subtilis)	MIC (Staphylococcus aureus [5])	MIC (Escherichia coli [6])	MIC (Streptococcus pyogenes)	MIC (Staphylococcus aureus [7])	MIC (Pseudomonas aeruginosa [8])	MIC (Escherichia coli [9])	MIC (Staphylococcus aureus [10])
CC/C(=N/NC(N)=S)c1cn(S(=O)(=O)c2ccc(C)cc2)c2ccccc12	> 320 µM	320 µM (≈ 128 µg/mL)	> 320 µM	> 320 µM	> 320 µM	> 320 µM	> 320 µM	320 µM (≈ 128 µg/mL)	> 320 µM	> 320 µM	–	–	–	–
N=C(N)N/N=C\c1cn(S(=O)(=O)c2ccccc2)c2ccccc12	46.9 µM (≈ 16 µg/mL)	5.87 µM (≈ 2 µg/mL)	23.5 µM (≈ 8.01 µg/mL)	46.9 µM (≈ 16 µg/mL)	46.9 µM (≈ 16 µg/mL)	23.5 µM (≈ 8.01 µg/mL)	11.7 µM (≈ 4 µg/mL)	11.7 µM (≈ 4 µg/mL)	> 375 µM	> 375 µM	–	–	–	–
CC/C(=N/NC(N)=S)c1cn(S(=O)(=O)c2ccccc2)c2ccc(Br)cc12	> 276 µM	276 µM (≈ 128 µg/mL)	> 276 µM	276 µM (≈ 128 µg/mL)	> 276 µM	> 276 µM	69 µM (≈ 32.1 µg/mL)	> 276 µM	> 276 µM	> 276 µM	–	–	–	–
NC(=O)N/N=C\c1cn(S(=O)(=O)c2ccccc2)c2ccccc12	> 374 µM	93.6 µM (≈ 32 µg/mL)	> 374 µM	> 374 µM	> 374 µM	> 374 µM	93.6 µM (≈ 32 µg/mL)	93.6 µM (≈ 32 µg/mL)	> 374 µM	> 374 µM	–	–	–	–
COc1c(N2CCNC(C)C2)c(F)cc2c(=O)c(C(=O)O)cn(C3CC3)c12 (stereo not drawn) [GATIFLOXACIN]	2.67 µM (≈ 1 µg/mL)	0.33 µM (≈ 0.124 µg/mL)	5.33 µM (≈ 2 µg/mL)	5.33 µM (≈ 2 µg/mL)	> 341 µM	0.33 µM (≈ 0.124 µg/mL)	5.33 µM (≈ 2 µg/mL)	0.33 µM (≈ 0.124 µg/mL)	0.33 µM (≈ 0.124 µg/mL)	> 341 µM	1.33 µM (≈ 0.499 µg/mL)	2.66 µM (≈ 0.999 µg/mL)	1.33 µM (≈ 0.499 µg/mL)	0.67 µM (≈ 0.252 µg/mL)
COc1c(N2C[C@@H]3CCCN[C@@H]3C2)c(F)cc2c(=O)c(C(=O)O)cn(C3CC3)c12 [MOXIFLOXACIN]	–	0.31 µM (≈ 0.124 µg/mL)	9.98 µM (≈ 4.01 µg/mL)	–	> 319 µM	0.31 µM (≈ 0.124 µg/mL)	–	0.31 µM (≈ 0.124 µg/mL)	0.31 µM (≈ 0.124 µg/mL)	> 319 µM	1.25 µM (≈ 0.502 µg/mL)	–	1.25 µM (≈ 0.502 µg/mL)	0.62 µM (≈ 0.249 µg/mL)
C/C(=N/NC(N)=O)c1cn(S(=O)(=O)c2ccccc2)c2ccc(Br)cc12	36.9 µM (≈ 16 µg/mL)	295 µM (≈ 128 µg/mL)	> 295 µM	> 295 µM	> 295 µM	> 295 µM	295 µM (≈ 128 µg/mL)	295 µM (≈ 128 µg/mL)	> 295 µM	> 295 µM	–	–	–	–
Cc1onc(-c2ccccc2)c1C(=O)N[C@@H]1C(=O)N2[C@@H]1SC(C)(C)[C@@H]2C(=O)O [OXACILLIN]	319 µM (≈ 128 µg/mL)	0.31 µM (≈ 0.124 µg/mL)	> 319 µM	> 319 µM	> 319 µM	> 319 µM	> 319 µM	0.31 µM (≈ 0.124 µg/mL)	319 µM (≈ 128 µg/mL)	> 319 µM	160 µM (≈ 64.1 µg/mL)	–	–	19.9 µM (≈ 8.01 µg/mL)
CC1(C)S[C@@H]2[C@H](NC(=O)Cc3ccccc3)C(=O)N2[C@H]1C(=O)O [PENICILLIN G]	383 µM (≈ 128 µg/mL)	0.37 µM (≈ 0.124 µg/mL)	95.8 µM (≈ 32 µg/mL)	> 383 µM	> 383 µM	> 383 µM	383 µM (≈ 128 µg/mL)	0.37 µM (≈ 0.124 µg/mL)	383 µM (≈ 128 µg/mL)	> 383 µM	95.8 µM (≈ 32 µg/mL)	–	–	> 95.8 µM
CC/C(=N/NC(=N)N)c1cn(S(=O)(=O)c2ccccc2)c2ccc(Br)cc12	8.95 µM (≈ 4.01 µg/mL)	4.47 µM (≈ 2 µg/mL)	> 286 µM	> 286 µM	1.12 µM (≈ 0.502 µg/mL)	4.47 µM (≈ 2 µg/mL)	4.47 µM (≈ 2 µg/mL)	4.47 µM (≈ 2 µg/mL)	17.9 µM (≈ 8.03 µg/mL)	> 286 µM	–	–	–	–
C/C(=N/NC(N)=O)c1cn(S(=O)(=O)c2ccc(C)cc2)c2ccc(Br)cc12	> 286 µM	286 µM (≈ 128 µg/mL)	> 286 µM	> 286 µM	> 286 µM	> 286 µM	8.93 µM (≈ 4.01 µg/mL)	> 286 µM	> 286 µM	> 286 µM	–	–	–	–
CC/C(=N/NC(N)=O)c1cn(S(=O)(=O)c2ccc(C)cc2)c2ccccc12	> 333 µM	333 µM (≈ 128 µg/mL)	> 333 µM	> 333 µM	> 333 µM	> 333 µM	333 µM (≈ 128 µg/mL)	83.3 µM (≈ 32 µg/mL)	> 333 µM	> 333 µM	–	–	–	–
C/C(=N/NC(=N)N)c1cn(S(=O)(=O)c2ccccc2)c2ccccc12	45.1 µM (≈ 16 µg/mL)	22.5 µM (≈ 8.01 µg/mL)	45.1 µM (≈ 16 µg/mL)	90.1 µM (≈ 32 µg/mL)	1.4 µM (≈ 0.498 µg/mL)	11.3 µM (≈ 4.01 µg/mL)	22.5 µM (≈ 8.01 µg/mL)	22.5 µM (≈ 8.01 µg/mL)	45.1 µM (≈ 16 µg/mL)	22.5 µM (≈ 8.01 µg/mL)	–	–	–	–
C/C(=N/NC(=N)N)c1cn(S(=O)(=O)c2ccccc2)c2ccc(Br)cc12	9.24 µM (≈ 4.01 µg/mL)	4.62 µM (≈ 2.01 µg/mL)	> 296 µM	> 296 µM	4.62 µM (≈ 2.01 µg/mL)	9.24 µM (≈ 4.01 µg/mL)	9.24 µM (≈ 4.01 µg/mL)	4.62 µM (≈ 2.01 µg/mL)	18.5 µM (≈ 8.03 µg/mL)	296 µM (≈ 128 µg/mL)	–	–	–	–
